According to ChEMBL document CHEMBL1129604, “Design, synthesis, and evaluation of nonpeptidic inhibitors of human rhinovirus 3C protease” (J Med Chem, 1996):

What was measured:
[1] = molecular target: T1, Human rhinovirus A protease (Human rhinovirus sp., UniProt Q4U254); experiment: Inhibition of human rhinovirus 3C protease; set-up: species or system Rhinovirus B
T1 sequence (Q4U254 whole entry): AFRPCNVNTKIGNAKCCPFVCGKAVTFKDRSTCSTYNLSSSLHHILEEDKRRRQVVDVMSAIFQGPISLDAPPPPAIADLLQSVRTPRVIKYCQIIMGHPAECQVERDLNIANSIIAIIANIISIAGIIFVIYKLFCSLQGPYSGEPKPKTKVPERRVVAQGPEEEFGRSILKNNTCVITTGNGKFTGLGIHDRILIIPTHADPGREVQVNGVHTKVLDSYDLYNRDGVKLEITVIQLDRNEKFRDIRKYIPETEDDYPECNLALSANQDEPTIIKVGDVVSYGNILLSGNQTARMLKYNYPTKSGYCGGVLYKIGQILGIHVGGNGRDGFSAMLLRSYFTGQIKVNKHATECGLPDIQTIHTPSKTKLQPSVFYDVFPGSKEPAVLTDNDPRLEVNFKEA
Method in brief: (§1)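 Buffer was 50 mM Tris pH 7.6, 1 mM EDTA, 2% DMSO at 30 °C. Enzyme and inhibitor were preincubated 10 min before substrate start. Fluorescence ex 336/em 490 nm. Ki came from nonlinear fit of initial velocity versus inhibitor.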

Enterovirus [2] = experiment: Compound was tested for the inhibitory activity of compound towards human rhinovirus 3C protease; format: functional, organism-based; method in brief: as §1
Enterovirus [3] = experiment: Compound was tested for the inhibitory activity of compound towards human rhinovirus-89 3C protease; format: functional, organism-based
Method in brief: (§2)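 3CP from HRV-16, -2 or -89 was cloned from infected-HeLa cDNA (3A C-terminus–3B–3C region), expressed in E. coli and purified. The same FRET assay (1 μM DABCYL/EDANS peptide, 50 mM Tris pH 7.6, 1 mM EDTA, 2% DMSO, 30 °C, 10 min preincubation) was run at 100–200 nM enzyme. Ki was obtained by nonlinear regression of initial velocities.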

[4] = Percentage inhibition of Cathepsin (human liver) at 10 uM conc of drug
[5] = molecular target: Chymotrypsinogen A (Bos taurus) (UniProt P00766); experiment: Percentage inhibition of bovine chymotrypsin at 50 uM conc of drug
HeLa [6] = experiment: Compound was tested for the 50% toxic concentration against Human Rhinovirus-14 (HRV-14) in Hela cells; format: functional; details: read-out: TC50 (the source's name)
Method in brief: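 HI-HeLa cells in MEM with 10% FBS, mock-infected with medium only, resuspended at 8 × 10^5 cells/mL and incubated with compound. After two days, XTT/PMS was added and formazan was read at 450/650 nm. CC50 is the concentration lowering formazan to 50% of compound-free uninfected cells.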

HeLa [7] = experiment: Compound was tested for the antiviral activity against Human Rhinovirus -14(HRV-14) in HeLa cells; format: functional, cell-based
Method in brief: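 Cell protection assay in HI-HeLa cells (MEM, 10% FBS). Cells were infected with HRV-14 at moi 0.13, resuspended at 8 × 10^5 cells/mL and incubated with compound for two days. XTT/PMS formazan was read at 450/650 nm. EC50 is the concentration restoring formazan to 50% of compound-free uninfected cells.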

[8] = molecular target: T2, Neutrophil elastase (Homo sapiens) (UniProt P08246); experiment: (§3) Percentage inhibition of Pancreatic elastase at 100 uM conc of drug
T2 sequence (whole entry): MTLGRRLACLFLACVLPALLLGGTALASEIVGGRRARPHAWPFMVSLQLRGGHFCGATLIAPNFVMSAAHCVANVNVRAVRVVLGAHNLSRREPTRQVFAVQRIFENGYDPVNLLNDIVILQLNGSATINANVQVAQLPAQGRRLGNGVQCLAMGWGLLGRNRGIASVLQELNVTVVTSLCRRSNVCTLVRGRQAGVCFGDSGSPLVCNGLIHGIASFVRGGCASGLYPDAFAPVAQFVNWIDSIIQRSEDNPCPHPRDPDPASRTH

[9] = molecular target: Prothrombin (Homo sapiens) (UniProt P00734); experiment: (§4) Percentage inhibition of human thrombin at 100 uM conc of drug
[10] = molecular target: T3, Serine protease 1 (Bos taurus) (UniProt P00760); experiment: (§5) Percentage inhibition of bovine trypsin at 100 uM conc of drug
T3 sequence (whole entry): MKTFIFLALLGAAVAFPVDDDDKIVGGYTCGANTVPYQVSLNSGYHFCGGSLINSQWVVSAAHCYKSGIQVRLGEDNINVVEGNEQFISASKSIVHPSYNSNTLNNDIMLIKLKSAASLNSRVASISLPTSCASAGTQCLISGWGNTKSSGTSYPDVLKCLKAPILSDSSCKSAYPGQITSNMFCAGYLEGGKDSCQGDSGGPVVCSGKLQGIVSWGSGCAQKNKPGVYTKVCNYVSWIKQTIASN

Enterovirus [11] = experiment: Compound was tested for the inhibitory activity of compound towards human rhinovirus-2 3C protease; format: functional, organism-based; method in brief: as §2
Enterovirus [12] = experiment: Compound was tested for the inhibitory activity of compound towards human rhinovirus-16 3C protease; format: functional, organism-based; method in brief: as §2
[13] = Theuraptic index was reported; format: functional
Method in brief: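 TI is CC50 (uninfected HI-HeLa, XTT formazan) divided by EC50 (HRV-14-infected HI-HeLa, moi 0.13, two days, XTT read at 450/650 nm).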

[14] = (§6) Percentage inhibition of Cathepsin (human liver) at 100 uM conc of drug; format: functional
[15] = molecular target: Chymotrypsinogen A (Bos taurus) (UniProt P00766); experiment: (§7) Percentage inhibition of bovine chymotrypsin at 100 uM conc of drug; format: functional
[16] = molecular target: T2, Neutrophil elastase (Homo sapiens); experiment: as §3; format: functional
[17] = molecular target: T3, Serine protease 1 (Bos taurus); experiment: as §5; format: functional
[18] = molecular target: Prothrombin (Homo sapiens) (UniProt P00734); experiment: as §4; format: functional
[19] = as §6
[20] = molecular target: Chymotrypsinogen A (Bos taurus) (UniProt P00766); experiment: as §7

| Compound | Ki [1] [µM] | CC50 (HeLa [6]) [µM] | EC50 (HeLa [7]) [µM] | other results |
| --- | --- | --- | --- | --- |
| CN1C(=O)C(=O)c2ccccc21 | > 100 | – | – | – |
| CN1C(=O)C(=O)c2cc([S+](C)[O-])ccc21 (configuration not stated) | 8.2 | – | – | – |
| CN1C(=O)C(=O)c2cc(Cl)ccc21 | 59 | – | – | – |
| NC(=O)c1ccc2c(c1)C(=O)C(=O)N2Cc1cc2ccccc2s1 | – | 5.6 | > 5.6 | Ki (Enterovirus [2]): 0.002 µM; Ki (Enterovirus [3]): 0.0011 µM; inhibition [4]: 0%; inhibition [5]: 25%; inhibition [8]: 0%; inhibition [9]: 0%; inhibition [10]: 0%; Ki (Enterovirus [11]): 0.0052 µM; Ki (Enterovirus [12]): 0.012 µM |
| CN(C)C(=O)c1ccc2c(c1)C(=O)C(=O)N2C | 33 | – | – | – |
| CN1C(=O)C(=O)c2cc(I)ccc21 | 30 | > 100 | 71 | TI [13]: > 1 |
| COc1ccc2cc(CN3C(=O)C(=O)c4cc(C(N)=O)ccc43)ccc2c1 | 0.003 | – | – | – |
| COC(=O)c1ccc2c(c1)C(=O)C(=O)N2C | 30 | > 100 | 56 | TI [13]: > 2 |
| CN1C(=O)C(=O)c2cc(C(N)=S)ccc21 | 11 | – | – | – |
| NC(=O)c1ccc2c(c1)C(=O)C(=O)N2Cc1cc(O)cc(O)c1 | 0.004 | > 100 | > 100 | – |
| NC(=O)c1ccc2c(c1)C(=O)C(=O)N2Cc1cccc(O)c1 | 0.011 | 20 | > 20 | – |
| NC(=O)c1ccc2c(c1)C(=O)C(=O)N2Cc1ccc2ccccc2c1 | 0.004 | 10 | > 10 | – |
| CC(=O)c1ccc2c(c1)C(=O)C(=O)N2C | 1.2 | – | – | – |
| NC(=O)c1ccc2c(c1)C(=O)C(=O)N2CCCc1ccccc1 | 0.027 | 7.1 | > 7.1 | – |
| Cc1ccc(CN2C(=O)C(=O)c3cc(C(N)=O)ccc32)cc1C | 0.006 | – | – | – |
| CN1C(=O)C(=O)c2cc(C#N)ccc21 | 51 | – | – | – |
| NC(=O)c1ccc2c(c1)C(=O)C(=O)N2Cc1ccccc1 | 0.019 | 50.1 | 14.1 | TI [13]: 3.5 |
| NC(=O)c1ccc2c(c1)C(=O)C(=O)N2Cc1ccc(-c2ccccc2)cc1 | 0.048 | – | – | – |
| NC(=O)c1ccc2c(c1)C(=O)C(=O)N2C/C=C/c1ccccc1 | – | 9.6 | 6.3 | Ki (Enterovirus [2]): 0.011 µM; inhibition at 100 µM [14]: 27%; inhibition [15]: 67%; inhibition [16]: 40%; inhibition [17]: 0%; TI [13]: 1.5; inhibition [18]: 34% |
| COc1cccc(CN2C(=O)C(=O)c3cc(C(N)=O)ccc32)c1 | 0.029 | 20 | > 20 | – |
| CNC(=O)c1ccc2c(c1)C(=O)C(=O)N2C | 12 | – | – | – |
| CN1C(=O)C(=O)c2cc(C(=O)O)ccc21 | 10 | > 100 | > 100 | – |
| CN1C(=O)C(=O)c2cc([N+](=O)[O-])ccc21 | 9.7 | – | – | – |
| Cc1ccc(CN2C(=O)C(=O)c3cc(C(N)=O)ccc32)cc1 | 0.01 | – | – | – |
| COc1cc(CN2C(=O)C(=O)c3cc(C(N)=O)ccc32)cc(OC)c1 | 0.025 | – | – | – |
| NC(=O)c1ccc2c(c1)C(=O)C(=O)N2Cc1ccc2cc(O)ccc2c1 | 0.004 | – | – | – |
| CN1C(=O)C(=O)c2cc(C(N)=O)ccc21 | – | 270 | 66 | Ki (Enterovirus [2]): 0.051 µM; Ki (Enterovirus [3]): 0.035 µM; inhibition [19]: 0%; inhibition [20]: 0%; inhibition [8]: 0%; inhibition [9]: 0%; inhibition [10]: 0%; Ki (Enterovirus [11]): 0.077 µM; TI [13]: 4; Ki (Enterovirus [12]): 0.04 µM |
